{"source": "ChEMBL document CHEMBL1127066", "about": "“Discovery and structure-activity relationship of a series of 1-carba-1-dethiacephems exhibiting activity against methicillin-resistant Staphylococcus aureus” (J Med Chem, 1993)", "data": [{"system": "Staphylococcus aureus", "test": "In vitro antimicrobial activity against Staphylococcus aureus X400 strain", "assay_type": "functional", "units": {"MIC": "µg/mL"}, "values": [{"compound": "Nc1nc(/C(=N\\OCCF)C(=O)N[C@@H]2C(=O)N3C(C(=O)[O-])=C(Sc4nc5c(=O)[nH]c(=O)[nH]c5s4)CC[C@H]23)cs1.[Na+]", "MIC": 128}, {"compound": "Nc1nc(/C(=N\\OCCF)C(=O)N[C@@H]2C(=O)N3C(C(=O)[O-])=C(Sc4nc5ccc([N+](=O)[O-])cc5s4)CC[C@H]23)cs1.[Na+]", "MIC": 2}]}, {"system": "Klebsiella", "test": "In vitro antimicrobial activity against Klebsiella X26 strain", "assay_type": "functional", "units": {"MIC": "µg/mL"}, "values": [{"compound": "Nc1nc(/C(=N\\OCCF)C(=O)N[C@@H]2C(=O)N3C(C(=O)[O-])=C(Sc4nc5c(=O)[nH]c(=O)[nH]c5s4)CC[C@H]23)cs1.[Na+]", "MIC": 0.06}, {"compound": "Nc1nc(/C(=N\\OCCF)C(=O)N[C@@H]2C(=O)N3C(C(=O)[O-])=C(Sc4nc5ccc([N+](=O)[O-])cc5s4)CC[C@H]23)cs1.[Na+]", "MIC": 0.06}]}, {"system": "Pseudomonas aeruginosa", "test": "Antimicrobial activity against Pseudomonas PS18 strain", "assay_type": "functional", "units": {"MIC": "µg/mL"}, "values": [{"compound": "Nc1nc(/C(=N\\OCCF)C(=O)N[C@@H]2C(=O)N3C(C(=O)[O-])=C(Sc4nc5c(=O)[nH]c(=O)[nH]c5s4)CC[C@H]23)cs1.[Na+]", "MIC": 64}, {"compound": "Nc1nc(/C(=N\\OCCF)C(=O)N[C@@H]2C(=O)N3C(C(=O)[O-])=C(Sc4nc5ccc([N+](=O)[O-])cc5s4)CC[C@H]23)cs1.[Na+]", "MIC": 64}]}, {"system": "Staphylococcus aureus", "test": "Minimum inhibitory concentration against heteroresistant strain of Staphylococcus aureus 430 in 4% of NaCl", "assay_type": "functional", "units": {"MIC": "µg/mL"}, "values": [{"compound": "Nc1nc(/C(=N\\OCCF)C(=O)N[C@@H]2C(=O)N3C(C(=O)[O-])=C(Sc4nc5ccc([N+](=O)[O-])cc5s4)CC[C@H]23)cs1.[Na+]", "MIC": 1}]}, {"organism": "Rattus norvegicus", "test": "In vitro plasma protein binding was evaluated using Sprauge-Dawley rat at 20 ug/mL", "assay_type": "ADME", "procedure,_shortened": "(§1)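 Binding was measured by ultrafiltration (Centrifree micropartition) in pooled plasma (ICR mouse, Sprague–Dawley rat, rhesus monkey or human) at a drug concentration of 20 μg/mL.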", "units": {"Bound": "%"}, "values": [{"compound": "Nc1nc(/C(=N\\OCCF)C(=O)N[C@@H]2C(=O)N3C(C(=O)[O-])=C(Sc4nc5ccc([N+](=O)[O-])cc5s4)CC[C@H]23)cs1.[Na+]", "Bound": 98.3}]}, {"system": "Staphylococcus aureus", "test": "Minimum inhibitory concentration against homoresistant strain of Staphylococcus aureus 447 in 4% of NaCl", "assay_type": "functional", "units": {"MIC": "µg/mL"}, "values": [{"compound": "Nc1nc(/C(=N\\OCCF)C(=O)N[C@@H]2C(=O)N3C(C(=O)[O-])=C(Sc4nc5ccc([N+](=O)[O-])cc5s4)CC[C@H]23)cs1.[Na+]", "MIC": 1.9}]}, {"biological_target": "not listed separately", "test": "Tested against penicillin binding protein 2a (PBP2a) enzyme.", "units": {"IC50": "µg/mL"}, "values": [{"compound": "Nc1nc(/C(=N\\OCCF)C(=O)N[C@@H]2C(=O)N3C(C(=O)[O-])=C(Sc4nc5ccc([N+](=O)[O-])cc5s4)CC[C@H]23)cs1.[Na+]", "IC50": 0.85}]}, {"organism": "Mus musculus", "test": "In vitro plasma protein binding was evaluated using ICR mouse at 20 ug/mL", "assay_type": "ADME", "procedure,_shortened": "as §1", "units": {"Bound": "%"}, "values": [{"compound": "Nc1nc(/C(=N\\OCCF)C(=O)N[C@@H]2C(=O)N3C(C(=O)[O-])=C(Sc4nc5ccc([N+](=O)[O-])cc5s4)CC[C@H]23)cs1.[Na+]", "Bound": 96.9}]}, {"system": "Streptococcus pneumoniae", "test": "In vitro antimicrobial activity against Streptococcus pneumoniae PARK strain", "assay_type": "functional", "units": {"MIC": "µg/mL"}, "values": [{"compound": "Nc1nc(/C(=N\\OCCF)C(=O)N[C@@H]2C(=O)N3C(C(=O)[O-])=C(Sc4nc5c(=O)[nH]c(=O)[nH]c5s4)CC[C@H]23)cs1.[Na+]", "MIC": "< 0.008"}, {"compound": "Nc1nc(/C(=N\\OCCF)C(=O)N[C@@H]2C(=O)N3C(C(=O)[O-])=C(Sc4nc5ccc([N+](=O)[O-])cc5s4)CC[C@H]23)cs1.[Na+]", "MIC": "< 0.008"}]}, {"system": "Staphylococcus aureus", "test": "Minimum inhibitory concentration against methicillin-resistant Staphylococcus aureus 430 (MRSA) in vitro using trypticase soy broth (TSB) with 4% NaCl", "assay_type": "functional", "units": {"MIC": "µg/mL"}, "values": [{"compound": "Nc1nc(/C(=N\\OCCF)C(=O)N[C@@H]2C(=O)N3C(C(=O)[O-])=C(Sc4nc5ccc([N+](=O)[O-])cc5s4)CC[C@H]23)cs1.[Na+]", "MIC": 1}]}, {"system": "Staphylococcus aureus", "test": "Minimum inhibitory concentration against sensitive strain of Staphylococcus aureus 446 in the absence of NaCl", "assay_type": "functional", "units": {"MIC": "µg/mL"}, "values": [{"compound": "Nc1nc(/C(=N\\OCCF)C(=O)N[C@@H]2C(=O)N3C(C(=O)[O-])=C(Sc4nc5ccc([N+](=O)[O-])cc5s4)CC[C@H]23)cs1.[Na+]", "MIC": 0.25}]}, {"system": "Pseudomonas aeruginosa", "test": "In vitro antimicrobial activity against Pseudomonas X239 strain", "assay_type": "functional", "units": {"MIC": "µg/mL"}, "values": [{"compound": "Nc1nc(/C(=N\\OCCF)C(=O)N[C@@H]2C(=O)N3C(C(=O)[O-])=C(Sc4nc5c(=O)[nH]c(=O)[nH]c5s4)CC[C@H]23)cs1.[Na+]", "MIC": "> 128"}, {"compound": "Nc1nc(/C(=N\\OCCF)C(=O)N[C@@H]2C(=O)N3C(C(=O)[O-])=C(Sc4nc5ccc([N+](=O)[O-])cc5s4)CC[C@H]23)cs1.[Na+]", "MIC": "> 128"}]}, {"system": "Staphylococcus aureus", "test": "In vitro antimicrobial activity against Staphylococcus aureus X1.1 strain", "assay_type": "functional", "units": {"MIC": "µg/mL"}, "values": [{"compound": "Nc1nc(/C(=N\\OCCF)C(=O)N[C@@H]2C(=O)N3C(C(=O)[O-])=C(Sc4nc5c(=O)[nH]c(=O)[nH]c5s4)CC[C@H]23)cs1.[Na+]", "MIC": 2}, {"compound": "Nc1nc(/C(=N\\OCCF)C(=O)N[C@@H]2C(=O)N3C(C(=O)[O-])=C(Sc4nc5ccc([N+](=O)[O-])cc5s4)CC[C@H]23)cs1.[Na+]", "MIC": 0.06}]}, {"system": "Staphylococcus aureus", "test": "Minimum inhibitory concentration against heteroresistant strain of Staphylococcus aureus 430 in the absence of NaCl", "assay_type": "functional", "units": {"MIC": "µg/mL"}, "values": [{"compound": "Nc1nc(/C(=N\\OCCF)C(=O)N[C@@H]2C(=O)N3C(C(=O)[O-])=C(Sc4nc5ccc([N+](=O)[O-])cc5s4)CC[C@H]23)cs1.[Na+]", "MIC": 1}]}, {"system": "Enterobacter cloacae", "test": "In vitro evaluation of antimicrobial activity against Enterobacter cloacae EB5 strain", "assay_type": "functional", "units": {"MIC": "µg/mL"}, "values": [{"compound": "Nc1nc(/C(=N\\OCCF)C(=O)N[C@@H]2C(=O)N3C(C(=O)[O-])=C(Sc4nc5c(=O)[nH]c(=O)[nH]c5s4)CC[C@H]23)cs1.[Na+]", "MIC": 1}, {"compound": "Nc1nc(/C(=N\\OCCF)C(=O)N[C@@H]2C(=O)N3C(C(=O)[O-])=C(Sc4nc5ccc([N+](=O)[O-])cc5s4)CC[C@H]23)cs1.[Na+]", "MIC": 1}]}, {"system": "Staphylococcus aureus", "test": "Minimum inhibitory concentration against homoresistant strain of Staphylococcus aureus 447 in the absence of NaCl", "assay_type": "functional", "units": {"MIC": "µg/mL"}, "values": [{"compound": "Nc1nc(/C(=N\\OCCF)C(=O)N[C@@H]2C(=O)N3C(C(=O)[O-])=C(Sc4nc5ccc([N+](=O)[O-])cc5s4)CC[C@H]23)cs1.[Na+]", "MIC": 1.9}]}, {"system": "Haemophilus influenzae", "test": "In vitro antimicrobial activity against Haemophilus influenzae C.L. strain", "assay_type": "functional", "units": {"MIC": "µg/mL"}, "values": [{"compound": "Nc1nc(/C(=N\\OCCF)C(=O)N[C@@H]2C(=O)N3C(C(=O)[O-])=C(Sc4nc5c(=O)[nH]c(=O)[nH]c5s4)CC[C@H]23)cs1.[Na+]", "MIC": "< 0.008"}, {"compound": "Nc1nc(/C(=N\\OCCF)C(=O)N[C@@H]2C(=O)N3C(C(=O)[O-])=C(Sc4nc5ccc([N+](=O)[O-])cc5s4)CC[C@H]23)cs1.[Na+]", "MIC": 0.03}]}, {"system": "Staphylococcus epidermidis", "test": "In vitro antimicrobial activity against Staphylococcus epidermidis 270 strain", "assay_type": "functional", "units": {"MIC": "µg/mL"}, "values": [{"compound": "Nc1nc(/C(=N\\OCCF)C(=O)N[C@@H]2C(=O)N3C(C(=O)[O-])=C(Sc4nc5c(=O)[nH]c(=O)[nH]c5s4)CC[C@H]23)cs1.[Na+]", "MIC": 8}, {"compound": "Nc1nc(/C(=N\\OCCF)C(=O)N[C@@H]2C(=O)N3C(C(=O)[O-])=C(Sc4nc5ccc([N+](=O)[O-])cc5s4)CC[C@H]23)cs1.[Na+]", "MIC": 0.5}]}, {"system": "Escherichia coli", "test": "In vitro evaluation of antimicrobial activity against Escherichia coli EC14 strain", "assay_type": "functional", "units": {"MIC": "µg/mL"}, "values": [{"compound": "Nc1nc(/C(=N\\OCCF)C(=O)N[C@@H]2C(=O)N3C(C(=O)[O-])=C(Sc4nc5c(=O)[nH]c(=O)[nH]c5s4)CC[C@H]23)cs1.[Na+]", "MIC": 0.06}, {"compound": "Nc1nc(/C(=N\\OCCF)C(=O)N[C@@H]2C(=O)N3C(C(=O)[O-])=C(Sc4nc5ccc([N+](=O)[O-])cc5s4)CC[C@H]23)cs1.[Na+]", "MIC": 0.25}]}, {"system": "Staphylococcus aureus", "test": "In vitro antimicrobial activity against Staphylococcus aureus S13E strain", "assay_type": "functional", "units": {"MIC": "µg/mL"}, "values": [{"compound": "Nc1nc(/C(=N\\OCCF)C(=O)N[C@@H]2C(=O)N3C(C(=O)[O-])=C(Sc4nc5c(=O)[nH]c(=O)[nH]c5s4)CC[C@H]23)cs1.[Na+]", "MIC": 16}, {"compound": "Nc1nc(/C(=N\\OCCF)C(=O)N[C@@H]2C(=O)N3C(C(=O)[O-])=C(Sc4nc5ccc([N+](=O)[O-])cc5s4)CC[C@H]23)cs1.[Na+]", "MIC": 2}]}, {"organism": "Homo sapiens", "test": "In vitro plasma protein binding was evaluated by using Human plasma at 20 ug/mL", "assay_type": "ADME", "procedure,_shortened": "as §1", "units": {"Bound": "%"}, "values": [{"compound": "Nc1nc(/C(=N\\OCCF)C(=O)N[C@@H]2C(=O)N3C(C(=O)[O-])=C(Sc4nc5ccc([N+](=O)[O-])cc5s4)CC[C@H]23)cs1.[Na+]", "Bound": "> 99.2"}]}, {"system": "Staphylococcus aureus", "test": "Minimum inhibitory concentration against sensitive strain of Staphylococcus aureus 446 in 4% of NaCl", "assay_type": "functional", "units": {"MIC": "µg/mL"}, "values": [{"compound": "Nc1nc(/C(=N\\OCCF)C(=O)N[C@@H]2C(=O)N3C(C(=O)[O-])=C(Sc4nc5ccc([N+](=O)[O-])cc5s4)CC[C@H]23)cs1.[Na+]", "MIC": 0.25}]}, {"system": "Staphylococcus epidermidis", "test": "In vitro antimicrobial activity against Staphylococcus epidermidis 222 strain", "assay_type": "functional", "units": {"MIC": "µg/mL"}, "values": [{"compound": "Nc1nc(/C(=N\\OCCF)C(=O)N[C@@H]2C(=O)N3C(C(=O)[O-])=C(Sc4nc5c(=O)[nH]c(=O)[nH]c5s4)CC[C@H]23)cs1.[Na+]", "MIC": 2}, {"compound": "Nc1nc(/C(=N\\OCCF)C(=O)N[C@@H]2C(=O)N3C(C(=O)[O-])=C(Sc4nc5ccc([N+](=O)[O-])cc5s4)CC[C@H]23)cs1.[Na+]", "MIC": 0.5}]}, {"system": "Staphylococcus aureus", "test": "Minimum inhibitory concentration against methicillin-resistant Staphylococcus aureus 430 (MRSA) in vitro using trypticase soy broth (TSB)", "assay_type": "functional", "units": {"MIC": "µg/mL"}, "values": [{"compound": "Nc1nc(/C(=N\\OCCF)C(=O)N[C@@H]2C(=O)N3C(C(=O)[O-])=C(Sc4nc5ccc([N+](=O)[O-])cc5s4)CC[C@H]23)cs1.[Na+]", "MIC": 0.5}]}]}
